From ChEMBL document CHEMBL1155568, “Biological characterization of fusapyrone and deoxyfusapyrone, two bioactive secondary metabolites of Fusarium semitectum” (J Nat Prod, 2000)
Active and inactive are the calls of the source. The calls are words filed in the database; no cut-off is given here.

What was measured:
[1] = test system: Cryptococcus neoformans; test: Antifungal activity against Cryptococcus neoformans 13 after 24 hrs by broth micromethod assay; format: functional
Procedure, shortened: (§1)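 Broth microdilution in YNB with 0.5% glucose, phosphate buffer pH 7, using ten 2-fold dilutions (50-0.097 µg/mL). Inoculum from 24-48 h Sabouraud agar cultures, final 5 × 10^2 cells for C. albicans and C. kefyr, 5 × 10^3 cells/conidia for C. glabrata, Cryptococcus neoformans and Aspergillus. Incubated at 35 °C up to 72 h, read every 24 h. MIC is the complete absence of growth versus medium controls.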

[2] = test system: Botrytis cinerea; test: Antifungal activity against Botrytis cinerea ITEM 966 at 5 ug/disk by paper disk method; format: functional, organism-based
Procedure, shortened: (§2)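 Agar diffusion: a 0.7% water-agar overlay carrying 10^4 conidia/mL (or yeast cells) is poured on PDA. 6-mm cellulose disks loaded with methanolic compound at 5 or 15 µg/disk are air-dried and applied, with nystatin as comparator. Plates incubated 24-72 h at 25 °C; inhibition halo diameter read from three disks. Agar under each disk is subcultured on PDA to score fungicidal/fungistatic effect. Experiment run twice and averaged.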

[3] = test system: Meyerozyma guilliermondii; test: Antifungal activity against Candida guilliermondii ITEM 1638 at 15 ug/disk by paper disk method; format: functional; settings: read-out: IZ; procedure, shortened: as §2
[4] = test system: Nakaseomyces glabratus; test: Antifungal activity against Candida glabrata 12 after 48 hrs by broth micromethod assay; format: functional; procedure, shortened: as §1
[5] = test system: Candida albicans; test: Antifungal activity against Candida albicans 1 after 24 hrs by broth micromethod assay; format: functional; procedure, shortened: as §1
[6] = test system: Fusarium incarnatum; test: Antifungal activity against Fusarium semitectum ITEM 393 at 15 ug/disk by paper disk method; format: functional; settings: read-out: IZ; procedure, shortened: as §2
[7] = test system: Aspergillus fumigatus; test: Antifungal activity against Aspergillus fumigatus 1 after 48 hrs by broth micromethod assay; format: functional; procedure, shortened: as §1
[8] = test system: Cryptococcus neoformans; test: Antifungal activity against Cryptococcus neoformans 14 after 72 hrs by broth micromethod assay; format: functional; procedure, shortened: as §1
[9] = test system: Aspergillus parasiticus; test: Antifungal activity against Aspergillus parasiticus ITEM 11 at 15 ug/disk by paper disk method; format: functional; settings: read-out: IZ; procedure, shortened: as §2
[10] = test system: Solanum lycopersicum; test: Phytotoxicity in tomato leaf assessed as necrosis in the leaf at 10^-3 M by leaf puncture assay; format: organism-based; settings: in vivo, 1000 µM
Procedure, shortened: (§3)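 Tomato and chickpea leaves were punctured and treated with toxin dissolved in MeOH and diluted with water (final 4% MeOH), tested from 10^-2 to 10^-7 M. Chlorosis and necrosis were recorded visually as spot symptoms.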

[11] = test system: Solanum lycopersicum; test: Stimulation of root elongation in tomato at 10^-4 M; format: functional, organism-based
Procedure, shortened: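 Tomato seeds were surface-sterilized in 4% NaClO for 10 min and pregerminated 3 days in the dark. They were then placed 10 per dish on filter paper wetted with 2 mL of compound in 1% MeOH (10^-4 or 10^-5 M) and held 4 days at 25 °C under a 12-h photoperiod. Shoot and rootlet lengths were measured against control; done in triplicate, repeated once.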

[12] = test system: Kluyveromyces marxianus; test: Antifungal activity against Candida kefyr Y0601 after 48 hrs by broth micromethod assay; format: functional; procedure, shortened: as §1
[13] = test system: Aspergillus niger; test: Antifungal activity against Aspergillus niger 2 after 24 hrs by broth micromethod assay; format: functional; procedure, shortened: as §1
[14] = test system: Kluyveromyces marxianus; test: Antifungal activity against Candida kefyr Y0601 after 72 hrs by broth micromethod assay; format: functional; procedure, shortened: as §1
[15] = test system: Kluyveromyces marxianus; test: Antifungal activity against Kluyveromyces fragilis ITEM 1657 at 15 ug/disk by paper disk method; format: functional; settings: read-out: IZ
Procedure, shortened: (§4)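 Agar overlay disk diffusion on plant-derived filamentous fungi and yeasts: 0.7% water-agar seeded with 10^4 conidia/mL or a yeast cell suspension, poured over PDA. 6-mm cellulose disks were loaded from methanolic solutions and air-dried, with nystatin as comparator. Plates ran 24-72 h at 25 °C; inhibition halo was measured over three disks. Agar beneath disks was subcultured on PDA to separate fungicidal from fungistatic, scored in four classes; run twice, averaged.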

[16] = test system: Wickerhamomyces anomalus; test: Antifungal activity against Pichia anomala ITEM 1625 at 15 ug/disk by paper disk method; format: functional; settings: Hansenula anomala; read-out: IZ; procedure, shortened: as §4
[17] = test system: Cryptococcus neoformans; test: Antifungal activity against Cryptococcus neoformans 13 after 48 hrs by broth micromethod assay; format: functional; procedure, shortened: as §1
[18] = test system: Fusarium subglutinans; test: Antifungal activity against Fusarium subglutinans at 15 ug/disk by paper disk method; format: functional; procedure, shortened: as §2
[19] = test system: Aspergillus flavus; test: Antifungal activity against Aspergillus flavus 3 after 72 hrs by broth micromethod assay; format: functional; procedure, shortened: as §1
[20] = test system: Solanum lycopersicum; test: Phytotoxicity in tomato leaf assessed as necrosis in the leaf at 10^-2 M by leaf puncture assay; format: organism-based; settings: in vivo; procedure, shortened: as §3
[21] = test system: Kluyveromyces marxianus; test: Antifungal activity against Candida kefyr at 50 ug/disk by paper disk method; format: functional, organism-based
[22] = test system: Kluyveromyces marxianus; test: Antifungal activity against Candida kefyr Y0601 after 24 hrs by broth micromethod assay; format: functional; procedure, shortened: as §1
[23] = test system: Alternaria alternata; test: Antifungal activity against Alternaria alternata ITEM 468 at 15 ug/disk by paper disk method; format: functional; settings: read-out: IZ; procedure, shortened: as §2
[24] = test system: Wickerhamomyces anomalus; test: Antifungal activity against Pichia anomala ITEM 1661 at 15 ug/disk by paper disk method; format: functional; settings: Hansenula anomala; read-out: IZ; procedure, shortened: as §4
[25] = test system: Fusarium graminearum; test: Antifungal activity against Fusarium graminearum ITEM 2 at 15 ug/disk by paper disk method; format: functional; settings: read-out: IZ
Procedure, shortened: (§5)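 Agar overlay diffusion: 0.7% water-agar with 10^4 conidia/mL of test fungus poured over PDA; 6-mm cellulose disks impregnated with methanolic compound solution, air-dried. Incubated 25 °C for 24-72 h by fungus; growth-inhibition halo diameter from three replicate disks. Agar under disks then subcultured on PDA to score fungicidal/fungistatic classes. Repeated twice, averaged.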

[26] = test system: Artemia salina; test: (§6) Toxicity against Artemia salina larvae; format: organism-based; settings: in vivo
Procedure, shortened: (§7)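 Quadruplicate wells; mortality counted after 24 and 36 h at 27 °C. LC50 from probit analysis of dose-mortality data from six independent experiments.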

[27] = test system: Aspergillus flavus; test: Antifungal activity against Aspergillus flavus 3 after 48 hrs by broth micromethod assay; format: functional; procedure, shortened: as §1
[28] = test system: Cicer arietinum; test: Phytotoxicity in chickpea leaf assessed as necrosis in the leaf at 10^-3 M by leaf puncture assay; format: organism-based; settings: in vivo, 1000 µM; procedure, shortened: as §3
[29] = test system: Meyerozyma guilliermondii; test: Antifungal activity against Pichia guilliermondii ITEM 1644 at 15 ug/disk by paper disk method; format: functional; settings: read-out: IZ; procedure, shortened: as §4
[30] = test system: Kluyveromyces lactis; test: Antifungal activity against Kluyveromyces lactis ITEM 1656 at 15 ug/disk by paper disk method; format: functional; settings: read-out: IZ; procedure, shortened: as §4
[31] = test system: Fusarium acuminatum; test: Antifungal activity against Fusarium acuminatum ITEM 795 at 15 ug/disk by paper disk method; format: functional; settings: read-out: IZ; procedure, shortened: as §2
[32] = test system: Alternaria citri; test: Antifungal activity against Alternaria citri ITEM 466 at 15 ug/disk by paper disk method; format: functional; settings: read-out: IZ; procedure, shortened: as §5
[33] = test system: Penicillium verrucosum; test: Antifungal activity against Penicillium verrucosum ITEM 439 at 5 ug/disk by paper disk method; format: functional, organism-based; procedure, shortened: as §4
[34] = test system: Penicillium verrucosum; test: Antifungal activity against Penicillium verrucosum ITEM 439 at 15 ug/disk by paper disk method; format: functional; settings: read-out: IZ; procedure, shortened: as §4
[35] = test system: Starmera dryadoides; test: Antifungal activity against Pichia dryadoides ITEM 1663 at 15 ug/disk by paper disk method; format: functional; settings: Liangdongia dryadoides; read-out: IZ; procedure, shortened: as §4
[36] = test system: Penicillium brevicompactum; test: Antifungal activity against Penicillium brevicompactum ITEM 449 at 15 ug/disk by paper disk method; format: functional; settings: read-out: IZ; procedure, shortened: as §4
[37] = test system: Plenodomus tracheiphilus; test: Antifungal activity against Phoma tracheiphilla ITEM 1605 at 15 ug/disk by paper disk method; format: functional; settings: read-out: IZ; procedure, shortened: as §4
[38] = as §6; format: organism-based; settings: in vivo; procedure, shortened: as §7

CCCCCCC(C)C/C(C)=C\C(/C=C(C)/C=C/C(O)C(C)(C)c1cc(O)c([C@@H]2O[C@@H](CO)C[C@@H](O)[C@@H]2O)c(=O)o1)CO (stereo partly specified) [FUSAPYRONE]
Activity [1]: 6.25 µg/mL | Activity [2]: inactive | zone of inhibition at 15 µg/disc [3]: 0 mm | Activity [4]: >50 µg/mL | Activity [5]: >50 µg/mL | zone of inhibition at 15 µg/disc [6]: 28.7 mm | Activity [7]: 1.56 µg/mL | Activity [8]: 3.12 µg/mL | zone of inhibition at 15 µg/disc [9]: 27.5 mm | Activity [10]: Active | Activity [11]: Active | Activity [12]: 1.56 µg/mL | Activity [13]: 1.56 µg/mL | Activity [14]: 3.12 µg/mL | zone of inhibition at 15 µg/disc [15]: 0 mm | zone of inhibition at 15 µg/disc [16]: 0 mm | Activity [17]: 6.25 µg/mL | Activity [18]: 6 mm | Activity [19]: 1.56 µg/mL | Activity [20]: Active | Activity [21]: Active | Activity [22]: 0.78 µg/mL | zone of inhibition at 15 µg/disc [23]: 18.8 mm | zone of inhibition at 15 µg/disc [24]: 0 mm | zone of inhibition at 15 µg/disc [25]: 26.5 mm | Activity [26]: Not Active | Activity [27]: 1.56 µg/mL | Activity [28]: Active | zone of inhibition at 15 µg/disc [29]: 0 mm | zone of inhibition at 15 µg/disc [30]: 0 mm | zone of inhibition at 15 µg/disc [31]: 17.8 mm | zone of inhibition at 15 µg/disc [32]: 18 mm | Activity [33]: inactive | zone of inhibition at 15 µg/disc [34]: 29.7 mm | zone of inhibition at 15 µg/disc [35]: 0 mm | zone of inhibition at 15 µg/disc [36]: 30 mm | zone of inhibition at 15 µg/disc [37]: 40 mm

CCCCCCC(C)C/C(C)=C\C(C)/C=C(C)/C=C/C(O)C(C)(C)c1cc(O)c([C@@H]2O[C@@H](CO)C[C@@H](O)[C@@H]2O)c(=O)o1 (stereo partly specified) [DEXOYFUSAPYRONE]
Activity [1]: 6.25 µg/mL | zone of inhibition at 15 µg/disc [3]: 0 mm | Activity [5]: >50 µg/mL | zone of inhibition at 15 µg/disc [6]: 8 mm | Activity [7]: 3.12 µg/mL | Activity [8]: 3.12 µg/mL | zone of inhibition at 15 µg/disc [9]: 12.7 mm | Activity [11]: Active | Activity [13]: 1.56 µg/mL | zone of inhibition at 15 µg/disc [15]: 0 mm | zone of inhibition at 15 µg/disc [16]: 0 mm | Activity [17]: 6.25 µg/mL | Activity [18]: 0 mm | Activity [19]: 1.56 µg/mL | Activity [22]: >50 µg/mL | zone of inhibition at 15 µg/disc [23]: 10.8 mm | zone of inhibition at 15 µg/disc [24]: 0 mm | zone of inhibition at 15 µg/disc [25]: 10.8 mm | LC50 [38]: 37.1 µM | Activity [27]: 1.56 µg/mL | Activity [28]: Active | zone of inhibition at 15 µg/disc [29]: 0 mm | zone of inhibition at 15 µg/disc [30]: 0 mm | zone of inhibition at 15 µg/disc [31]: 0 mm | zone of inhibition at 15 µg/disc [32]: 9.2 mm | zone of inhibition at 15 µg/disc [34]: 11 mm | zone of inhibition at 15 µg/disc [35]: 0 mm | zone of inhibition at 15 µg/disc [36]: 10.5 mm | zone of inhibition at 15 µg/disc [37]: 16.3 mm
